# bCat nuc transl: modulators of beta-catenin nuclear translocation, primary screen, imaging, HeLa cells, immunofluorescence, high-content | 190,000 tested, 0.3% active | nuclear translocation activity, % at 5 µM;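 active = nuclear translocation activity above 50% at 5 µM, with a well cell count of 50 or more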;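 note: per-cell ratio of nuclear to cytoplasmic median beta-catenin stain intensity; plate controls were DMSO negative control for no effect and GSK-3 inhibitor IX positive control for full effect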
#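 Test system: human HeLa cell line; Doses: 5 µM primary, 0.02–20 µM confirmation; Incubation: 24 h compound exposure, 37°C; Detection: beta-catenin immunofluorescence imaging with DAPI; Read-out: beta-catenin nuclear/cytoplasmic ratio, % activation.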
# BaF3 parental: parental Ba/F3 cell viability inhibition, counter-screen for JAK2V617F inhibitor project, murine pro-B, CellTiter-Glo luminescence. CellTiter-Glo ATP luminescence. inhibition, % at 5.6 µM. 220,000 tested, 1.1% active;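 active = inhibition above a per-campaign cutoff, the mean inhibition of all tested compounds plus 3 SD, cut at about 27% in these data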;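 note: 0% = DMSO wells and 100% = JAK Inhibitor I control wells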
# APP 5UTR inh: inhibitors of APP translation via 5'UTR reporter, primary screen, APP 5'UTR luciferase, SH-SY5Y cells; inhibition, % at 2 µM; 190,000 tested, 0.82% active; SH-SY5Y APP 5'UTR-luciferase reporter, luminescence;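 active = inhibition above a set limit, derived from the sample mean plus 3 SD, cut at about 45% in these data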
# Lmaj promast: Leishmania major promastigote growth inhibition, primary screen; Leishmania major promastigotes, resazurin fluorescence viability; inhibition, % at 10 µM; 200,000 tested, 9% active; AID 1063, 2008; in the data active = inhibition above about 50%;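 note: promastigotes grown with compound for 44 hours at 28 °C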
# MT stabilizer: microtubule stabilizers in HeLa cells, primary screen, imaging, high-content imaging | AID 2205, 2009 | 200,000 tested, 0.83% active | % tubulin-high responders, % at 10 µM | HeLa tubulin immunostaining HCS, 24 h; share of cells brighter than vehicle mean+2SD;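 active = plate Z-score above 3 for both tubulin-high and condensed-nucleus cell shares, with cell loss under 80%, at 10 µM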;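 note: anti alpha tubulin signal scored within the nucleus-defined area of each cell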
# Ba/F3 V617F tox: reduced viability of JAK2V617F-dependent Ba/F3 cells, primary screen, JAK2V617F inhibitor project, cell-based, Ba/F3 EpoR-JAK2V617F, luminescence; ATP luminescence; inhibition, % at 5.6 µM; AID 1446, 2008; 220,000 tested, 1.1% active;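 active = inhibition above the campaign mean plus 3 SD over all tested compounds, cut at about 24% in these data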;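 note: cytokine-independent growth of Ba/F3 cells driven by EpoR plus mutant JAK2; 0% = DMSO-treated cells and 100% = JAK inhibitor I control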
# * marks the source's active call; other numbers are inactive results; / = no result given. Sampled rows, rich in hits. Any-hit rate of the full collection: about 9.6%.
SMILES,bCat nuc transl,BaF3 parental,APP 5UTR inh,Lmaj promast,MT stabilizer,Ba/F3 V617F tox
Cc1cc(Nc2cccc([N+](=O)[O-])c2)c2ccccc2n1,0,8,2,45,2,2
CCCCNC(=S)N/N=C/C1=CCC2CC1C2(C)C (centres undefined),0,4,-13,100*,4,-3
COCC(=O)N1CCN(c2cccc(Cl)c2)CC1,0,2,-1,-3,3,-1
CCS(=O)(=O)c1nc(S(=O)(=O)c2ccc(Cl)cc2)c(NCc2ccccn2)s1,-2,0,0,4,3,-2
O=C1NCCN/C1=C\C(=O)c1ccccc1,/,1,74*,-4,3,-1
CCOc1ccc2nc(NC(=O)C3CCN(c4cnccn4)CC3)sc2c1,0,5,-8,70*,4,1
CCn1c(CCNC(=O)c2ccc(OC)cc2)nnc1SCC(=O)Nc1ccccc1F,-2,5,-10,-5,2,1
CCC(C)c1ccc(OCCCCN2CCOCC2)cc1 (centres undefined),/,3,/,97*,1,0
Fc1ccc(COc2ccc(Br)cc2CNCC2CCCO2)cc1 (centres undefined),-3,2,-5,82*,8,-3
N#C/C(=C\c1cccc(Oc2ccccc2)c1)C(=O)N1CCOCC1,1,1,-23,0,2,3
CCCCC(=Nc1ccc(N)cc1)C1=C(O)C(C(=O)OC)C(C)(C)CC1=O (centres undefined),-1,1,43,68*,4,-1
O=C(CSc1nnnn1C1CCCCC1)Nc1nc2c(s1)CCCC2,5,-2,-2,6,2,-3
CCN(CC)CCNC(=O)C(=O)NCC1OCCN1C(=O)c1ccc2c(c1)OCO2 (centres undefined),-2,7,-4,54*,1,1
COc1cccc(OCCOCCOc2ccc(C)cc2[N+](=O)[O-])c1,10,11,-6,3,2,4
CC(C)N1CCC(N2CCN(CCCn3cccn3)CC2CCO)CC1 (centres undefined),3,5,9,-7,3,-1
CC(=S)/C=C1\Sc2ccccc2N1C,35,6,-13,99*,22,0
CCC1(C)Cc2ccccc2C(=S)N1 (centres undefined),1,3,-3,-1,2,-5
CCC(C)(C)NC(=O)C(c1ccc(OC)cc1)N(Cc1cccs1)C(=O)CCC(=O)Nc1cc(C)on1 (centres undefined),-1,6,-25,97*,3,4
O=C(Oc1c(CN2CCOCC2)cc(Cl)c2cccnc12)c1ccccc1Cl,2,7,53*,100*,4,1
Cc1sc2ncnc(N3CCN(CCOc4ccc(Cl)cc4)CC3)c2c1C,0,31*,3,8,1,11
CC(=O)Nc1ccc(S(=O)(=O)NCC2CCC(C(=O)NCCC(C)C)CC2)cc1 (centres undefined),-2,2,/,0,4,2
CCN(Cc1ccncc1)C(=O)c1ccccc1NS(=O)(=O)c1ccc(Br)cc1,0,-4,/,/,/,3
O=C(NC1CCCCC1)N1CCCC(CNS(=O)(=O)Cc2ccccc2)C1 (centres undefined),1,4,-12,18,1,-3
CN1CCN(/C=N/C2=C(C#N)C(c3ccccc3)C3=C(CC(C)(C)CC3=O)O2)CC1 (centres undefined),-1,12,-2,75*,2,3
C=CCn1c(=O)c2ccccc2n2c(SCC(=O)Nc3sc(C(=O)N(CC)CC)c(C)c3C(=O)OCC)nnc12,3,4,-12,7,5,-4
SMILES,bCat nuc transl,BaF3 parental,APP 5UTR inh,Lmaj promast,MT stabilizer,Ba/F3 V617F tox
COc1ccc(/C=C/C(=O)NC(=S)Nc2ccc(C(=O)O)cc2)cc1,-3,4,4,69*,2,3
O=C1c2cccc3cccc(c23)C(=O)N1CCN1CCN(CC(O)COc2ccc3ccccc3c2)CC1 (centres undefined),-1,11,-3,81*,4,4
CN(C)CCCN(C(=O)CCc1ccccc1)c1nc2ccc(Br)cc2s1,-1,7,6,61*,3,3
Cc1ccc(N2C(=O)C3CC(c4ccccc4)=C4C5C=CC(C6C(=O)N(c7ccc(C)cc7)C(=O)C56)C4C3C2=O)cc1 (centres undefined),0,1,-9,98*,3,-5
O=C(Oc1c(Cl)cc(Cl)c2cccnc12)c1cccs1,-1,4,-1,17,4,-5
CCCC(=O)Nc1ccc(NC(=S)NC(=O)c2ccccc2[N+](=O)[O-])cc1,/,5,-19,-1,10*,-5
COc1cccc2[nH]c3c(N4CCN(Cc5ccc6c(c5)OCO6)CC4)ncnc3c12,-4,14,4,89*,5,3
CC(C)(C)c1cc(NC(=O)COc2ccc(Br)cc2)n(-c2ccccc2)n1,/,4,/,8,2,2
O=c1c(Cl)c(NCCO)cnn1-c1cccc(Cl)c1,0,-2,-1,-2,4,0
C=CCNCCCCOc1ccc(C)cc1[N+](=O)[O-],0,6,2,61*,2,0
Cc1ccc(C2C3=C(CC(C)(C)CC3=O)NC3=C2C(=O)c2ccccc23)cc1 (centres undefined),-1,7,3,36,5,-3
CCCCN1C(=O)C(=O)N(CC(=O)Nc2cc(OCC)c(N3CCOCC3)cc2OCC)C1=O,0,0,8,0,3,0
OCCCN1CCN(CCCOc2ccccc2-c2ccccc2)CC1,0,11,-2,93*,5,7
CCN(CC)S(=O)(=O)c1cc(NC(=O)c2cc(-c3ccccn3)nc3ccccc23)ccc1C,-1,1,2,53*,8,11
Cc1cc2ccccn2c1C(=O)c1cccc([N+](=O)[O-])c1,0,4,-10,-8,2,0
O=C(NC1CCSC1)c1cccc(Cl)c1 (centres undefined),0,5,/,/,/,-2
CS(=O)(=O)N1CCN(c2ccccc2NC(=O)c2ccc(-c3ccc(Cl)cc3Cl)o2)CC1,/,4,-20,91*,2,-1
O=C(Nc1cccc2ccccc12)C12CC3CC(C1)CC(n1cnc([N+](=O)[O-])n1)(C3)C2,-1,3,2,73*,2,-4
CCOC(=O)c1c(C)nc2sc3c(=O)n(-c4ccc(C(C)=O)cc4)nnc3c2c1-c1ccc(OC)cc1,/,4,-18,44,3,0
